Measurements taken from ChEMBL document CHEMBL1147858, “Short-chain 3-ketoceramides, strong apoptosis inducers against human leukemia HL-60 cells” (Bioorg Med Chem, 2007).
The source made the active and inactive calls. The calls are words filed in the database; no cut-off is given here.

Columns and labels:
Format in all cases: functional, cell-based
Conditions in all cases: Homo sapiens
HL-60 [1] = experiment: Antileukemic effect against HL60 cells assessed as cell survival at 1 uM after 6 hrs by MTT assay relative to C2-Cer
Summary of the method: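 Serum-free RPMI 1640 HL-60 suspension (0.4–1 × 10^6 cells/mL after two washes), […] per well; compounds added from ethanol stocks (1–20 mM), final EtOH 0.1%, vehicle control 0.1% EtOH; 6 h exposure; MTT (10 µL of 5 mg/mL) added 2 h before end; formazan dissolved with 0.04 M HCl in isopropanol.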

HL-60 [2] = experiment: Effect on apoptosis in HL60 cells assessed as caspase-3 activation at 5 uM by Western blot analysis
Summary of the method: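 HL-60 cells exposed 2–6 h (also 30–90 min) to compound, ethanol vehicle (final EtOH 0.1%); cells pelleted, PBS-washed twice, lysed in urea/SDS/β-mercaptoethanol buffer, boiled 3 min, run on 14% SDS-PAGE, PVDF blot probed with rabbit polyclonal anti-caspase-3 and alkaline phosphatase-coupled goat anti-rabbit; pro- versus active caspase-3 bands read.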

HL-60 [3] = experiment: Induction of apoptosis in HL60 cells assessed as DNA fragmentation at 5uM
Summary of the method: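 HL-60 cells (2 × 10^6 cells/2 mL) exposed for various periods, ethanol vehicle; lysed in Tris/EDTA/0.5% Triton X-100, soluble lysate treated with RNase A (0.2 mg/mL, 1 h, 37 °C) then proteinase K (0.2 mg/mL, 50 °C, 30 min); DNA isopropanol-precipitated overnight at −20 °C, run on 2.0% agarose at 50 V, ethidium bromide stained, UV visualized.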

HL-60 [4] = experiment: Effect on apoptosis in HL60 cells assessed as mitochondrial cytochrome C release at 5 uM by Western blot analysis
Summary of the method: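 HL-60 cells (6 × 10^6 cells/mL) treated for various periods, ethanol vehicle; PBS-washed, Dounce-homogenized in HEPES/KCl/EDTA/EGTA/DTT buffer with protease inhibitors; 1000g spin removes nuclei/heavy membranes, mitochondria-rich fraction pelleted, supernatant spun at 100,000g for cytosol; both fractions immunoblotted with anti-cytochrome c.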

Row | SMILES | Activity (HL-60 [1]) | Activity (HL-60 [2]) | Activity (HL-60 [3]) | Activity (HL-60 [4])
1 | CCCCCCCCCCCCC/C=C/C(=O)[C@H](CO)NC(C)=O | Active | Active | Active | Active
2 | CCCCCCCCCCCCC/C=C/C(=O)[C@H](COC)NC(C)=O | Active | Active | Active | Active
3 | CCCCCCCCCCC/C=C/C=C/C(=O)[C@H](CO)NC(C)=O | inactive | Active |  | Active
